The values below come from paper PMC8026699 (Cancer research, 2021).

In one series the test system is Brpkp110 tumors. Description: Brpkp110 tumor growth in NSG mice. It counts as in vivo, mouse. In a few lines: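 Brpkp110 cells (5×10^5 in PBS:Matrigel) implanted subcutaneously in 5–6-week-old female NSG mice, then randomized. Daily dosing: vehicle (10% DMSO, 20% solutol, 70% water with 0.5% Tween20) or 100 mg/kg test compound. Volume (L × W²)/2 from calipers thrice weekly. Resected tumors: formalin-fixed, paraffin-embedded, citrate steam retrieval, H2O2 block, Ki67 antibody, DAB with hematoxylin counterstain.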

Series [1] in a line: Pharmacokinetic analysis in CD-1 mice. It is filed as in vivo, mouse. To be noted: oral gavage 30 mg/kg, intravenous 2 mg/kg, intraperitoneal 10 mg/kg. Summed up:
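Formulation: 10% DMSO, 10% Solutol, 80% PBS. Dosing in CD-1 mice based on 28 g average weight. Three mice per time point; trunk blood collected into K2-EDTA and kept on wet ice until centrifugation. Plasma extracted in acetonitrile/water with tolbutamide internal standard, centrifuged, supernatant analysed by LC-MS. Mean ± S.D.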

Another series deals with WHIM12 tumors. The series is described as follows: WHIM12 PDX tumor growth. As to conditions: WHIM12 (ACSS2 low), 100 mpk daily PO. It counts as in vivo, mouse. Summed up:
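Female NSG mice, 5–6 weeks old, received subcutaneous PBS:Matrigel grafts: BT474 at 1×10^6 (with a 60-day 17β-estradiol pellet at the neck), MDA-MB-468 at 5×10^6, or WHIM12 PDX cells at 2×10^6. Once tumors established, mice were randomized to daily IP or oral gavage. Arms: vehicle (10% DMSO, 20% solutol, 70% water with 0.5% Tween20) or 100 mg/kg test compound. Calipers thrice weekly; volume (L × W²)/2.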

The test system of a further series is ACSS1 in BT474 cells. Description: 13C2-acetate labeling of citrate in BT474 cells. It is filed as cell-based, human. Summed up: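 Cells grown 24 h in serum-like modified Eagle's medium (SMEM) with 0.1 mM uniformly labeled 13C2-acetate. Conditions were normoxia with 10% dialyzed FBS (N10) or 1% O2 hypoxia with 1% dialyzed FBS (H1). Vehicle or test compound present. Cells washed in ice-cold PBS and extracted with methanol/acetonitrile/water (5:3:2) at 4°C for 5 min. Cleared extracts analysed by HILIC LC-MS on a Q Exactive HF-X.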

The subject of series [2] is BT474, MDA-MB-468, and WHIM12 tumors. The series is described as follows: Heavy acetate stable isotope tracing in tumors. It counts as in vivo, mouse. Summed up:
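Tumor-bearing mice received 2% D3- or 13C2-acetate in drinking water for two days, plus a 2 g/kg IP heavy-acetate bolus 90 min before sacrifice. Tumors excised under anesthesia and flash-frozen. Extraction at 40 mg/mL in methanol/acetonitrile/water (5:3:2) by bead homogenization, cleared twice. Citrate labeling analysed by HILIC LC-MS.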

For another series, the system named is A7C11 cells. Description: 13C2-acetate labeling of palmitate in A7C11 cells. It counts as cell-based, mouse. To be noted: A7C11, N10 and H1, 24 hr, 100 μM 13C2-acetate. In a few lines: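 Cells labeled 24 h with 100 μM 13C2-acetate in SMEM under N10 (normoxia, 10% dialyzed FBS) or H1 (1% O2, 1% dialyzed FBS). Vehicle or test compound present; for BT474 in H1, a 10-fold dilution series. Lipids extracted with methanol/chloroform/PBS, saponified in 0.3 M KOH/90% methanol at 70°C for 1 h, then hexane-extracted. Palmitate labeling read by C18 reverse-phase LC-MS. n = 3, mean ± S.D.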

Series [3] can be described thus: Body weight in tumor xenograft studies. It counts as in vivo, mouse. As to conditions: 100 mg/kg daily IP or oral gavage vs vehicle. Summed up: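 Female NSG mice, 5–6 weeks old, carried subcutaneous tumours in PBS:Matrigel (BT474 with a 17β-estradiol pellet; MDA-MB-468, WHIM12, A7C11, Brpkp110) or BT474 mammary fat-pad orthografts. After tumour establishment, mice were randomized and dosed daily by IP injection or oral gavage. Groups received vehicle (10% DMSO, 20% solutol, 70% water containing 0.5% Tween20) or test compound at 100 mg/kg.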

Another series deals with T1, recombinant human ACSS1 (Homo sapiens, UniProt Q9NUB1).
T1 sequence (Q9NUB1 38-689): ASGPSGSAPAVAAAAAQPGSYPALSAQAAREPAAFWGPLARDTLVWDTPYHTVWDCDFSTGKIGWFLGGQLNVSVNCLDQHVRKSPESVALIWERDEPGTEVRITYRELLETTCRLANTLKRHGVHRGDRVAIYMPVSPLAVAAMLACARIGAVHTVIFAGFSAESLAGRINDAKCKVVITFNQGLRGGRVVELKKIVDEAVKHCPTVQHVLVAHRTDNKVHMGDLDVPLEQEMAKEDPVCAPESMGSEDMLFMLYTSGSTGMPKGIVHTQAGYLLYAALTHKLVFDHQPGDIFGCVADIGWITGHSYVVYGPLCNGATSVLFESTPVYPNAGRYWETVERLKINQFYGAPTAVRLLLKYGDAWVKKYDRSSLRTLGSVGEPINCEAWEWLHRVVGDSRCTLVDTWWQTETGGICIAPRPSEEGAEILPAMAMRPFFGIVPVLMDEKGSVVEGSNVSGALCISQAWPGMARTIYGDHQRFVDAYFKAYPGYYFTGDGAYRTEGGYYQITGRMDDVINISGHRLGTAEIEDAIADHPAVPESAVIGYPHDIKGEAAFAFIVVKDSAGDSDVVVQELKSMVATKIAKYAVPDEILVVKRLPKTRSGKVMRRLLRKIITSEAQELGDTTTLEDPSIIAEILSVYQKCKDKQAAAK
Description: TranScreener AMP biochemical assay of ACSS1 activity. To be noted: regardless of the substrate (acetate or propionate). In a few lines: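 Test compound was serially diluted in DMSO and added to ACSS1 (2 nM) or ACSS3 (25 nM). Acetate reaction: HEPES pH 7.4 buffer with 140 mM NaCl; final 5 mM acetate, 50 μM ATP, 5 μM CoA. Propionate reaction: HEPES/KCl/CHAPS buffer; final 5 mM propionate, 10 μM ATP, 100 μM CoA. Incubation 120 min, then AMP detected by terbium-antibody/tracer TR-FRET after 30 min. Percent inhibition was set against no-enzyme and DMSO controls.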

Consider `CCn1c(C(O)(c2ccccc2)c2ccccc2)nc2ccc(C(=O)NC[C@@H](C)O)cc21` [VY-3-135, (R)-1-ethyl-2-(hydroxydiphenylmethyl)-N-(2-hydroxypropyl)-1H-benzo[d]imidazole-6-carboxamide], for which the tumor growth result in the series with Brpkp110 tumors (Brpkp110 (ACSS2 high), 100 mpk daily IP) is recorded as “marked inhibition”. For the same compound, in the series with Brpkp110 tumors (Brpkp110 tumors), the “Ki67 staining of tumors (proliferation)” value is listed as “less proliferative”. Moreover, in series [1], the absorption result is “completely absorbed by all routes of administration” and the exposure result is listed as “good exposure”. Besides, the tumor growth entry with WHIM12 tumors is “mostly ineffective”. Moreover, in the series on ACSS1 in BT474 cells (BT474, H1 conditions, 24 hr), the “13C2-acetate labeling of citrate” value is listed as “did not decrease”. In addition, the “M+2 citrate (acetate contribution to the TCA cycle)” value in the series with ACSS1 in BT474 cells (BT474, hypoxia and low serum stressed cells) was “increased M+2 citrate”. Besides, the “D3-acetate labeling of citrate in MDA-MB-468 tumors” value in series [2] (MDA-MB-468 tumors) is on record as “increase in D3-acetate labeling of citrate”. Moreover, the “D3-acetate or 13C2-acetate labeling of citrate in tumors” value in series [2] (readout of ACSS1) is given as “did not observe any inhibitory effect”. Besides, the “acetate dependent labeling of palmitate by 13C2-acetate” value with A7C11 cells is given as “efficiently blocked”. Further, in series [3], the body weight entry is reported as “No significant differences in body weight”. The “inhibitory activity towards ACSS1” value at recombinant human ACSS1 was “neither VY-3-249 nor VY-3-135 displayed any inhibitory activity”.
